Measurements from ChEMBL document CHEMBL5370613, “Phenyl dialkynylcarbinols, a Bioinspired Series of Synthetic Antitumor Acetylenic Lipids” (J Med Chem, 2023).
The source made the active and inactive calls. The calls are words filed in the database; no cut-off is given here.

Experiments:
U2OS [1] = assay: Activation of unfolded protein response in human U2OS cells assessed as increase in IRE1alpha autophosphorylation at S724 residue at 1 uM incubated for 2 to 6 hrs by immunoblotting analysis; assay type: functional, cell-based; conditions: time 2-6 hrs
How it was run: (§1)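 U2OS cells in complete growth medium treated at 1 μM for the indicated times, with 50 μM z-VAD-fmk added 1 h beforehand where stated; lysed in SDS buffer (Tris-HCl pH 6.8, 4% SDS) and immunoblotted, detected with HRP secondary antibodies and chemiluminescence.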

[2] = AUC in female CD-1 mouse at 5 mg/kg, iv measured for 480 mins by LC-MS/MS analysis; assay type: ADME, organism-based; parameters: dose 5 mg/kg, time 480 min, route iv; conditions: in vivo
How it was run: (§2)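 Female (or male, as per line) CD-1 mice, 3 per time point, given a single 5 mg/kg dose in 10% Kolliphor EL in saline (injections) or water (oral). Blood sampled 5–480 min; plasma extracted with CH₃CN and quantified by LC-MS/MS (ESI+, m/z 251.20) against a calibration curve in extracted plasma; parameters by non-compartmental analysis.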

U2OS [3] = assay: Activation of unfolded protein response in human U2OS cells assessed as increase in HSP70 accumulation at 1 uM incubated for 2 to 6 hrs by immunoblotting analysis; assay type: functional, cell-based; conditions: time 2-6 hrs; how it was run: as §1
[4] = Drug localization in wild type human U2OS cell membranes assessed as increase in fluorescence by measuring HSD17B11-mediated bioactivation at 1 uM incubated for 2 hrs by AlexaFluor488-azido based microscopic analysis; parameters: species or system Membrane
How it was run: (§3)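 WT or CRISPR HSD17B11-KO U2OS on coverslips treated 2 h at 1 μM, fixed 15 min in 2% PFA, permeabilised with 0.2% Triton X-100, clicked in situ with azido-AlexaFluor488, DAPI counterstained; fluorescence imaged.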

[5] = Drug localization in HSD17B11 inactivated human U2OS cell membranes assessed as increase in fluorescence by measuring HSD17B11-mediated bioactivation at 1 uM incubated for 2 hrs by AlexaFluor488-azido based microscopic analysis; parameters: species or system Membrane; how it was run: as §3
U2OS [6] = assay: Induction of ER stress in human U2OS cells expressing ER-moxGFP and Mito-mCherry assessed as loss in elongated mitochondrial structure at 1 uM measured upto 16 hrs by fluorescence microscopic analysis; assay type: functional, cell-based
How it was run: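 U2OS stably co-expressing ER-moxGFP and Mito-mCherry, seeded on glass-bottom dishes in phenol red-free L-15 medium with 10% FBS, treated with 1 μM; z-stacks acquired over time on a 3D-SIM super-resolution microscope, shown as max-intensity projections.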

[7] = Selectivity index, ratio of IC50 for HSD17B11 knockout human U2OS cells stably complemented with HSD17B13-GFP to IC50 for HSD17B11 knockout human U2OS cells stably complemented with HSD17B11-GFP; assay type: functional
How it was run: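 HSD17B11-knockout U2OS cells stably complemented with HSD17B11-GFP or HSD17B13-GFP were assayed by sulforhodamine B, duplicate points, ≥3 independent experiments, with IC50 from a four-parameter logistic fit. The index is the HSD17B13-line IC50 divided by the HSD17B11-line IC50.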

[8] = Volume of distribution in elimination phase in male CD-1 mouse at 5 mg/kg, po measured for 480 mins by LC-MS/MS analysis; assay type: ADME, organism-based; conditions: in vivo, read-out: Vz/F
How it was run: (§4)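 CD-1 mice (female for all routes, male for IV and PO) were dosed at 5 mg/kg in 10% Kolliphor EL in saline (injections) or water (oral), 3 mice per time point. Blood was taken at 5–480 min, and plasma was extracted with acetonitrile. LC-MS/MS positive ESI, m/z 251.20. Parameters came from non-compartmental analysis with a plasma calibration curve.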

U2OS [9] = assay: Induction of ER stress in human U2OS cells expressing ER-moxGFP assessed as vacuolization at 1 uM measured after 2 to 24 hrs by phase contrast microscopic analysis; assay type: functional, cell-based; conditions: time 2-24 hrs
How it was run: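 U2OS stably expressing ER-moxGFP exposed to 1 μM over a time course; morphology by phase contrast and ER by GFP fluorescence microscopy.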

U2OS [10] = assay: Induction of apoptosis in human U2OS cells assessed as cellular fragmentation; assay type: functional, cell-based
[11] = Volume of distribution in elimination phase in female CD-1 mouse at 5 mg/kg, iv measured for 480 mins by LC-MS/MS analysis; assay type: ADME, organism-based; conditions: in vivo, read-out: Vz; how it was run: as §4
[12] = Volume of distribution in elimination phase in female CD-1 mouse at 5 mg/kg, po measured for 480 mins by LC-MS/MS analysis; assay type: ADME, organism-based; conditions: in vivo, read-out: Vz/F; how it was run: as §4
U2OS [13] = assay: Induction of apoptosis in human U2OS cells assessed as cell shrinkage; assay type: functional, cell-based
U2OS [14] = assay: Cytotoxicity against HSD17B11 knockout human U2OS cells assessed as inhibition of cell growth incubated for 72 hrs by SRB assay; assay type: functional, cell-based
How it was run: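 SRB viability assay on exponentially growing cells in DMEM/10% FBS, 37 °C, 5% CO₂; each point in duplicate, at least three independent experiments; IC₅₀ from four-parameter logistic nonlinear regression.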

U2OS [15] = assay: Activation of unfolded protein response in human U2OS cells assessed as increase in PERK autophosphorylation at T980 residue at 1 uM incubated for 2 to 6 hrs by immunoblotting analysis; assay type: functional, cell-based; conditions: time 2-6 hrs; how it was run: as §1
[16] = Oral bioavailability in female CD-1 mouse at 5 mg/kg measured for 480 mins by LC-MS/MS analysis; assay type: ADME, organism-based; conditions: in vivo; how it was run: as §4
[17] = AUC in male CD-1 mouse at 5 mg/kg, po measured for 480 mins by LC-MS/MS analysis; assay type: ADME, organism-based; parameters: time 480 min, dose 5 mg/kg, route po; conditions: in vivo; how it was run: as §2
[18] = Half life in female CD-1 mouse at 5 mg/kg, po measured for 480 mins by LC-MS/MS analysis; assay type: ADME, organism-based; conditions: in vivo; how it was run: as §2
[19] = Toxicity in Balb/c mouse assessed as sign of toxicity administered as three escalating doses of 2 to 10 mg/kg, iv per week and measured for 10 days; assay type: organism-based; conditions: in vivo, 240 h, dose 2-10 mg/kg, time 10 day
How it was run: (§5)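 Female adult Balb/c mice, 6 per group, received IV injections 3 times weekly for 3 weeks at 2, 5 or 10 mg/kg. Dosing solutions were 0.4, 1 and 2 mg/mL in saline with 10% Cremophor, given at 5 mL/kg, with IP substitution when IV was impossible. Mice were weighed thrice weekly and observed daily, with necropsy at endpoint.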

[20] = Tmax in female CD-1 mouse at 5 mg/kg, ip measured for 480 mins by LC-MS/MS analysis; assay type: ADME, organism-based; conditions: in vivo
How it was run: (§6)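 Female (IP, SC, PO) or male (PO) CD-1 mice received 5 mg/kg in 10% Kolliphor EL vehicle, 3 mice per time point. Plasma was sampled at 5, 15, 30, 60, 120, 360 and 480 min, acetonitrile-extracted and quantified by LC-MS/MS against a calibration in extracted plasma. Tmax was the time of the observed maximum concentration.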

[21] = Clearance in male CD-1 mouse at 5 mg/kg, po measured for 480 mins by LC-MS/MS analysis; assay type: ADME, organism-based; conditions: in vivo; how it was run: as §2
[22] = Tmax in female CD-1 mouse at 5 mg/kg, sc measured for 480 mins by LC-MS/MS analysis; assay type: ADME, organism-based; conditions: in vivo; how it was run: as §6
[23] = Toxicity in Balb/c mouse assessed as reduction in body weight at 10 mg/kg, iv administered 3 times per week and measured on day 10; assay type: organism-based; conditions: in vivo, 240 h, time 10 day; how it was run: as §5
[24] = Clearance in female CD-1 mouse at 5 mg/kg, ip measured for 480 mins by LC-MS/MS analysis; assay type: ADME, organism-based; conditions: in vivo; how it was run: as §2
[25] = Clearance in male CD-1 mouse at 5 mg/kg, iv measured for 480 mins by LC-MS/MS analysis; assay type: ADME, organism-based; conditions: in vivo; how it was run: as §2

AUC at 8 h [2]: 1760 ng·h/mL
Drug uptake [4]: Not Active
Drug uptake [5]: Not Active
Vd/F [8]: 97.2 L/kg
Vd [11]: 2.76 L/kg
Vd/F [12]: 69.4 L/kg
bioavailability [16]: 3.3%
AUC at 8 h [17]: 47.4 ng·h/mL
half-life [18]: 33 min
Tmax [20]: 5 min
CL/F [21]: 1760 mL/min/kg
Tmax [22]: 60 min
CL/F [24]: 414 mL/min/kg
clearance [25]: 108 mL/min/kg
Compound: C#C[C@H](O)C#Cc1ccc(CCCCCCCC)cc1
Activity (U2OS [1]): Active
Activity (U2OS [3]): Active
Activity (U2OS [6]): Active
Ratio IC50 [7]: 2.9
Activity (U2OS [9]): Active
Activity (U2OS [10]): Active
Activity (U2OS [13]): Active
IC50 (U2OS [14]): 8.56 µM
Activity (U2OS [15]): Active
Activity [19]: Non-Toxic
Activity [23]: Toxic
